Measurements reported in ChEMBL document CHEMBL2046351, “Discovery of cyclic sulfone hydroxyethylamines as potent and selective β-site APP-cleaving enzyme 1 (BACE1) inhibitors: structure-based design and in vivo reduction of amyloid β-peptides” (J Med Chem, 2012).

Legend:
Cytochrome P450 3A4 = Cytochrome P450 3A4 (Homo sapiens, UniProt P08684); assay: Inhibition of CYP3A4; format: ADME
[1] = Oral bioavailability in C57BL/6 mouse at 60 umol/kg dosed in HS15/propylenglycol/citrate buffer, pH 4.75, 50 mM (10/5/85, v/v/v) by LC/MS/MS analysis; format: ADME, organism-based; conditions: in vivo
Procedure, shortened: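 Oral gavage (10 mL/kg) to male C57BL/6 mice with iv reference segment (2 μmol/kg, NMP/blank plasma 10:90). Noncompartmental analysis of LC-MS/MS blood profiles, 1/Y weighting; %F = dose-normalized oral AUC / dose-normalized iv AUC × 100, assuming linear pharmacokinetics between doses.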

Brain = assay: Drug uptake in C57BL/6 mouse brain at 60 umol/kg, po dosed in HS15/propylenglycol/citrate buffer, pH 4.75, 50 mM (10/5/85, v/v/v) measured 1 hr post dosing by LC/MS/MS analysis; format: ADME, organism-based; conditions: in vivo, pH 4.75, 1 h
Procedure, shortened: (§1)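 Male C57BL/6 mice dosed by oral gavage, 10 mL/kg. Blood sampled 0.25, 0.5, 1, 2, 4, 6 h; brain at 1 and/or 4 h; n = 3 per time. Blood acetonitrile-precipitated, brain water-homogenized then precipitated; LC-MS/MS with weighted linear calibration.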

Cathepsin D = Cathepsin D (Homo sapiens, UniProt P07339); assay: Inhibition of human recombinant CatD using Mca-GKPILFFRLK(DNP)-dR-NH2 as substrate after 1 hr by fluorescence analysis
Sequence of Cathepsin D (P07339 65-162 limits assumed): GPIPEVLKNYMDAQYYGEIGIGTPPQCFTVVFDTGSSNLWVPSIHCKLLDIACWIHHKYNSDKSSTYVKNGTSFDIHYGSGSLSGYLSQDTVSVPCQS
Sequence of Cathepsin D (P07339 169-412 limits assumed): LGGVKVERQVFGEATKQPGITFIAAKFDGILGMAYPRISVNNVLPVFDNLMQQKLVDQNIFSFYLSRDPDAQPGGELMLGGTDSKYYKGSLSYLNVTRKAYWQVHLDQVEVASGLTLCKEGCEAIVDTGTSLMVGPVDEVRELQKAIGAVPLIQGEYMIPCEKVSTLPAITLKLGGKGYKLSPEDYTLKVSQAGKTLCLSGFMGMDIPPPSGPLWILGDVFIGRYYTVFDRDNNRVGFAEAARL

[2] = Drug uptake in C57BL/6 mouse blood at 60 umol/kg, po dosed in carboxymethyl cellulose 0.5% w/v in water/Tween 80 (99.5/0.5, v/v) measured 4 hrs post dosing by LC/MS/MS analysis; format: ADME, organism-based; conditions: read-out: Drug uptake; procedure, shortened: as §1
[3] = Drug uptake in C57BL/6 mouse blood at 6 umol/kg, po dosed in carboxymethyl cellulose 0.5% w/v in water/Tween 80 (99.5/0.5, v/v) measured 1 hr post dosing by LC/MS/MS analysis; format: ADME, organism-based; conditions: read-out: Drug uptake; procedure, shortened: as §1
[4] = Drug uptake in C57BL/6 mouse blood at 6 umol/kg, po dosed in carboxymethyl cellulose 0.5% w/v in water/Tween 80 (99.5/0.5, v/v) measured 4 hrs post dosing by LC/MS/MS analysis; format: ADME, organism-based; conditions: read-out: Drug uptake; procedure, shortened: as §1

Sequence of Cytochrome P450 3A4 (P08684 whole entry): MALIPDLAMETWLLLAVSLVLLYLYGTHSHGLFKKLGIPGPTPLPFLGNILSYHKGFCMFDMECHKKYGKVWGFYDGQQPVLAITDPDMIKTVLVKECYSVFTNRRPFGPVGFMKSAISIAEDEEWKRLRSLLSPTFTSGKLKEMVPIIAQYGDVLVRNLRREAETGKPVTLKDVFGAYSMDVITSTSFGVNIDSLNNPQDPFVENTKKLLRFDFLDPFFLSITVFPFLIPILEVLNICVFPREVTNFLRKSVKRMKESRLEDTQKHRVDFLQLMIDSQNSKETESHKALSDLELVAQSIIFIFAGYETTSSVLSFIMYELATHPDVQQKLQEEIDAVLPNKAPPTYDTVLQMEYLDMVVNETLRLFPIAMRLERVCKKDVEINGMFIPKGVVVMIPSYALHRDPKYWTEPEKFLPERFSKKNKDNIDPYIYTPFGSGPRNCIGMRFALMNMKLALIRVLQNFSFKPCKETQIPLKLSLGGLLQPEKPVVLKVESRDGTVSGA

CC(C)(C)c1cccc(CN[C@H]2CS(=O)(=O)C[C@@H](Cc3cc(F)c(N)c(OC(C(F)(F)F)C(F)(F)F)c3)[C@@H]2O)c1 gave an IC50 (Cytochrome P450 3A4) of 300 nM, a bioavailability [1] of 33% and a Drug uptake (Brain) of 0.23 nmol/g.
CC(C)(C)c1cccc(CN[C@H]2CS(=O)(=O)C[C@@H](Cc3cc(F)c(N)c(OCC(F)(F)F)c3)[C@@H]2O)c1 gave an IC50 (Cathepsin D) of 690 nM, a concentration at 4 h [2] of 1860 nM and a concentration at 1 h [3] of 30 nM. The concentration at 4 h [4] was 10 nM.
